High-throughput results (PubChem)
Shown are actives, neighbours in structure and some others; about 2.6% of the full set was active somewhere.
IMP-1 inhibitor: blocks Pseudomonas aeruginosa IMP-1 metallo-beta-lactamase | purified IMP-1, nitrocefin hydrolysis, epi-absorbance fluorescence | inhibition, % at 5.6 µM | 0.45% of 290,000 active;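 active = inhibition above the mean plus 3 SD of all compounds in the same screening run, cut at about 4.5% in these data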
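system = purified recombinant IMP-1 beta-lactamase | amount = 0.2 nM IMP-1, as dispensed | medium = HEPES buffer pH 7.1 with ZnSO4 and Brij 35 | times = 25 °C, 15 min preincubation, 25 min reaction | detection = plate fluorescence quenching by hydrolysis product, ex 480/em 530 nm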
VIM-2 inh: blocks Pseudomonas aeruginosa VIM-2 metallo-beta-lactamase; AID 1527; purified VIM-2, nitrocefin hydrolysis, epi-absorbance fluorescence; 0.89% of 290,000 active; inhibition, % at 5.6 µM;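 active = inhibition above the mean of all tested compounds plus 3 SD, cutoff set per screening run, cut at about 7.5% in these data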;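 note: red hydrolysis product quenches plate fluorescence so inhibitors raise well fluorescence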
Runt-CBFb FRET: blocks binding of human RUNX1 Runt domain to CBFb | inhibition, % at 20 µM | Cerulean-Runt/Venus-CBFb FRET ratio 530/480, 1 h | Q01196+Q13951 | 0.46% of 220,000 active;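 active = inhibition over about 50% at 20 µM in the single-dose screen, limit read from the data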
Target sequence (Q01196 whole entry, looked up, the tested form may be a part): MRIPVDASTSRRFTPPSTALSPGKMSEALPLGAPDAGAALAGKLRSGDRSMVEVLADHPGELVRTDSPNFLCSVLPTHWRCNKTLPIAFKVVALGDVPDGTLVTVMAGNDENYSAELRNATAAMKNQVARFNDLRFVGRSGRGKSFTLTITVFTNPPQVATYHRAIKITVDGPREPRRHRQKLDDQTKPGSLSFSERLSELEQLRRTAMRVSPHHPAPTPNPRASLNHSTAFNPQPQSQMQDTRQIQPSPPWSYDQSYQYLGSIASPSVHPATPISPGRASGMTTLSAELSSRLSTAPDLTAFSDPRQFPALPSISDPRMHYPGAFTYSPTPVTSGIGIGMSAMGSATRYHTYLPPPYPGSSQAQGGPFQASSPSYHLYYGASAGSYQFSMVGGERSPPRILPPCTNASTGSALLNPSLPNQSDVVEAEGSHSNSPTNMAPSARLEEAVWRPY
Target sequence (Q13951 whole entry, looked up, the tested form may be a part): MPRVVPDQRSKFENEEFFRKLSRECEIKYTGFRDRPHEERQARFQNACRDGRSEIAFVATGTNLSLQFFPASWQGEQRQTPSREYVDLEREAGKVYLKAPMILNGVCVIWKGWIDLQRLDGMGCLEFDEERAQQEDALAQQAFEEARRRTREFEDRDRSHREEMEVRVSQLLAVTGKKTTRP
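Assay system: Cerulean-Runt domain fusion protein, energy donor; Signal: fluorescence energy transfer, 422 nm excitation, 530/480 nm emission; Timing: 1 h compound exposure, room temperature; Control set: unlabeled CBFb; Medium: Tris buffer pH 7.5 with salts and BSA; Compound: single test concentration of 20 µM, 1% DMSO final; Probe or stimulus: Venus-CBFb 100 nM.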
Runt-SMMHC FRET: inhibitors of human RUNX1 Runt domain binding to CBFb-SMMHC; Cerulean-Runt/Venus-CBFb-SMMHC FRET ratio 530/480, 1 h; inhibition, % at 20 µM; 0.74% of 220,000 active;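 active = mean inhibition across duplicate retests at 20 µM reaching about 50%, limit read from the data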;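 note: inhibitors lower the FRET ratio by blocking Runt binding to CBFb-SMMHC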
RanGTP-Imp inh: disruptors of Ran-importin-beta complex formation – biochemical, FRET, CFP-Ran, YFP-importin-beta, homogeneous, primary screen; cell-free CFP-Ran/YFP-importin-beta FRET ratio; inhibition, % (concentration not given with the values); 1.1% of 300,000 active; AID 2216;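 active = more than half of the replicate wells show a fall in the fluorescence ratio signal beyond about 16%, limit read from the data, passing the limit was not always enough; inconclusive = exactly half of the replicate wells pass the set limit; inactive = fewer than half of replicates pass the limit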
A number is an active result; i = inactive; ? = inconclusive; nt = not tested or not shown.

SMILES | IMP-1 inhibitor | VIM-2 inh | Runt-CBFb FRET | Runt-SMMHC FRET | RanGTP-Imp inh
COC(=O)c1ccccc1NC(=O)c1cccc(NC(=O)c2ccc(Br)o2)c1C | i | i | i | i | i
FC(F)(F)c1ccc(/C=N/n2c(C3CCCCC3)n[nH]c2=S)cc1 | i | i | nt | nt | i
Cc1ccc(NC(=O)C2(S(=O)(=O)c3ccc(Cl)cc3)CC2)cc1 | i | i | nt | nt | i
CN1CCc2c(sc(NC(=O)c3ccc([N+](=O)[O-])o3)c2C(N)=O)C1 | i | i | nt | nt | nt
CNc1ncc(Cc2ccccc2)s1 | 40.1 | i | i | i | i
COc1ccc(/C=C(/C(=O)c2cccs2)N2C=CC=CC2=C(C#N)C#N)cc1 | i | i | i | i | 21.8
Cc1ccc(Cn2c(CCNc3nc(-c4ccc(Cl)c([N+](=O)[O-])c4)cs3)nc3cc(C(=O)NCCCO)ccc32)cc1 | nt | nt | nt | nt | i
Cc1ccc(C)c(NC(=O)c2nnn(Cc3ccccc3)c2N)c1 | i | i | i | i | 168
COc1cccc2cc(C(=O)C3=C(O)C(=O)N(CCN4CCOCC4)C3c3cccc(Cl)c3)oc12 (stereo not drawn) | i | i | nt | nt | i
CC(C(=O)NCc1ccccc1)N1CCN(c2ccc(F)cc2)CC1 (stereo not drawn) | i | i | nt | nt | i
Cc1ccc(C(=O)NCCn2c(N)c(C#N)c3nc4ccccc4nc32)cc1 | i | i | 98 | 79 | 58
Cc1c(-n2c(SCC(=O)O)nnc2-c2ccccc2Br)c(=O)n(-c2ccccc2)n1C | i | 12 | i | i | i
COc1ccc(N2CCc3c(C)nc4c(OC)cccc4c32)cc1 | i | 12.1 | i | i | i
CC12CCC(=O)N1C(C(=O)Nc1nc3c(F)cc(F)cc3s1)CS2 (stereo not drawn) | 11 | i | nt | nt | i
CCCCN1C2=C(C(=O)CC(C)(C)C2)C(c2ccccc2)C2=C1c1ccccc1C2=O (stereo not drawn) | i | i | i | i | i
OCCN1CCN(Cc2cc(Cl)c3cccnc3c2O)CC1 | i | i | i | i | 40.3
Cc1c(Cl)cccc1-c1ccc(CNCc2ccccn2)o1 | i | 7.9 | nt | nt | i
CCOCCCn1c(=N)c(C(N)=S)cc2c(=O)n3cccc(C)c3nc21 | i | i | i | nt | 173.3
CN(C)Cc1c(O)ccc2cc(-c3nc4ccccc4n3C)c(=O)oc12 | i | i | nt | nt | 132.4
CN(Cc1nccn1C)C(=O)c1cc(COc2ccc3ncccc3c2)on1 | i | 10.0 | i | i | i
CCOC(=O)C(=O)N=Nc1c(O)n(C)c2ccccc12 | i | i | i | i | ?
COC(=O)C1=C(C(=O)OC)[C@@H]2N(Cc3ccccc3)c3ccccc3[C@@]23C[C@@H](C(=O)OC)N(C(=O)COCc2ccccc2)C3=N1 | nt | nt | i | i | i
CCC1OC2(C)OC(=N)C1(C#N)C(C#N)(C#N)C2c1ccccc1 (stereo not drawn) | i | i | i | i | 33.0
Cc1ccc(C(=O)Nc2sc3c(c2C(=O)NCc2ccco2)CCCC3)cc1 | i | i | i | i | i
CC(=O)c1ccc(NC(=O)c2ccc3nc(-c4ccco4)c(-c4ccco4)nc3c2)cc1 | i | i | i | i | 34.5
SMILES | IMP-1 inhibitor | VIM-2 inh | Runt-CBFb FRET | Runt-SMMHC FRET | RanGTP-Imp inh
CCOC(=O)N1CCN(S(=O)(=O)c2ccc(C(=O)Nc3sc4c(c3C#N)CCC4)cc2)CC1 | i | i | i | i | i
COC(=O)C1=CN(C)C=C(C(=O)OC)C1c1ccccc1Cl | i | i | i | 82.8 | 86.7
CCCCNc1cc(NC(C)=O)cc2cc(OC)c(OC)cc12 | i | i | i | i | 21.5
CCCCOc1ccc(-c2nnn(C(C)C(=O)OCC)n2)cc1 (stereo not drawn) | i | i | i | i | 91
COc1ccc(N2CC(C(=O)Nc3cc(C)ccn3)CC2=O)cc1 (stereo not drawn) | i | i | i | i | i
COc1cccc2[nH]c(C(=O)NN)c(N)c12 | i | i | i | i | i
Cc1ccnc2nc(C(=O)Nc3nc4ccccc4s3)nn12 | 5.0 | i | i | i | i
Cn1cc(CCC(=O)NCc2ccc(Cl)cc2)c2ccccc21 | i | i | nt | nt | i
CC(=O)c1cc(C#N)c(NCCCN(C)C)nc1C | i | i | i | i | i
CCc1nnc(N2CCN(c3ncnc4c3oc3ccccc34)CC2)s1 | i | 12 | i | i | ?
CCCC(c1c(C)n(C)n(-c2ccccc2)c1=O)c1c(C)n(C)n(-c2ccccc2)c1=O | i | i | i | i | i
O=C(Nc1sc2c(c1C(=O)NCc1ccco1)CCCC2)c1ccc2c(c1)OCO2 | i | i | i | 64.6 | ?
c1cncc(-c2ccnc3ncnn23)c1 | i | i | i | i | i
CCN(CC)c1ccc2cc(-c3nnc(-c4ccc(Br)cc4)o3)c(=O)oc2c1 | i | i | nt | nt | nt
COCCC(=O)N1CCCC(C(=O)c2ccccc2SC)C1 (stereo not drawn) | 19 | i | nt | nt | i
Cc1ccc(C2CC(c3ccc(Br)cc3)=NN2C(=O)CSC2=NN3CCCC(=O)N=C3S2)cc1 (stereo not drawn) | i | i | nt | nt | i
CCCCNC(=O)c1ccc2nc(-c3ccco3)c(-c3ccco3)nc2c1 | i | i | i | i | i
Cc1ccc(SC(C)C(=O)Nc2ncn[nH]2)cc1 (stereo not drawn) | 39.3 | i | i | i | i
O=S(=O)(NCc1ccc(F)cc1)c1ccc(-n2cnnn2)cc1 | i | i | nt | nt | i
COc1ccccc1-n1nnnc1SCC(=O)NC1CCCCC1 | i | i | nt | nt | i
Cc1ccc(C(=O)Cn2ncsc2=N)cc1 | 25.0 | i | i | i | i
N#Cc1c(N)n(CCOC(=O)c2cccc(Br)c2)c2nc3ccccc3nc12 | i | i | i | 51 | ?
CN1CCN(C(=O)C2CCC(=O)N(Cc3cccc(C(F)(F)F)c3)C2)CC1 (stereo not drawn) | i | i | nt | nt | i
O=c1c(Oc2ccccc2Br)c(C(F)(F)F)oc2c(CN3CCCC3)c(O)ccc12 | i | i | i | i | 50.8
CCOC(=O)N1CCN(Cc2cc(=O)oc3cc4c(cc23)CCC4)CC1 | i | i | i | i | i
SMILES | IMP-1 inhibitor | VIM-2 inh | Runt-CBFb FRET | Runt-SMMHC FRET | RanGTP-Imp inh
CCOC(=O)c1cc(C#N)c(SCC(N)=O)[nH]c1=O | i | i | i | i | i
O=C(CCCCCNC(=O)N1CCn2c1nc1ccccc12)NCCc1ccccc1 | i | i | nt | nt | i
Cn1c(C(=O)NCc2ccccn2)cc2c(=O)n3ccccc3nc21 | i | i | i | 96.6 | i
CC(/C=N/NC(=O)c1cccs1)=C\c1ccco1 | i | i | i | i | 20.4
C=CCOC(=O)C(=O)/C=C/c1coc2ccccc2c1=O | i | 8.3 | i | i | i
O=C(CC1CCCC1)Nc1ccc(Br)cc1 | i | i | nt | nt | i
O=C(O)C1C2C=CC(C2)C1C(=O)Nc1ccccc1Br (stereo not drawn) | 32.2 | i | nt | nt | i
CCC(=O)Nc1sccc1C(=O)OC | i | i | i | i | i
Cc1cc(C)c(C#N)c(SC(F)F)n1 | i | i | i | i | 98
CCn1nc(C)c(CN2CCC(C(=O)Nc3cccc(-c4cccc(Cl)c4)c3)CC2)c1C | i | i | nt | nt | i
O=S(=O)(Nc1ccc(-c2nc3cccnc3s2)cc1)c1cccs1 | i | i | 90.9 | 144.8 | i
